Each structure is given as a SMILES string. pIC50: −log10 of the molar value. The source made the active and inactive calls. No cut-off for these calls is given here.

The subject of the first assay is ME-180. Briefly: Inhibition of hypoxia-induced HIF1alpha protein accumulation in human HRE-bla-ME180 cells at 10 uM after 17 hrs by Western blot analysis. The assay is classed as functional, cell-based.
Settings: not given
In outline:
(§1)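 HRE-bla ME-180 cells, 1 × 10^6 per well, cultured 6 h, then exposed 17 h to compound in DMSO at 1% oxygen; DMSO under normal atmosphere as negative control. Lysis on ice with protease inhibitor, centrifugation, 25 ug protein on 10% Tris-Glycine SDS-PAGE, PVDF transfer. Blotted with anti-HIF-1α (1:250), β-actin (1:5000) loading control, HRP secondary, luminol detection.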
In the case of `CCOc1ccccc1-n1c(CN2CCOCC2)nc2ccccc2c1=O`, the inhibition result was “Active”.

Another assay addresses T1, Hypoxia-inducible factor 1-alpha (Homo sapiens, UniProt Q16665). Briefly: Inhibition of hypoxia-induced HIF1alpha activation in human ME180 cells by HRE3-Bla-[…] reporter gene assay. The assay is classed as cell-based, ME-180. Conditions: me-180. In outline: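 HRE-bla ME-180 reporter cells, 2500 per well, given compound by pin transfer (261-fold dilution), then held 17 h at 37 °C under 1% oxygen. LiveBLAzer B/G FRET β-lactamase substrate added, 2.5 h at room temperature; fluorescence read at 405 nm excitation, 460 and 530 nm emission. IC50 is the mean of three independent experiments.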
Target sequence in this assay (Q16665 whole entry): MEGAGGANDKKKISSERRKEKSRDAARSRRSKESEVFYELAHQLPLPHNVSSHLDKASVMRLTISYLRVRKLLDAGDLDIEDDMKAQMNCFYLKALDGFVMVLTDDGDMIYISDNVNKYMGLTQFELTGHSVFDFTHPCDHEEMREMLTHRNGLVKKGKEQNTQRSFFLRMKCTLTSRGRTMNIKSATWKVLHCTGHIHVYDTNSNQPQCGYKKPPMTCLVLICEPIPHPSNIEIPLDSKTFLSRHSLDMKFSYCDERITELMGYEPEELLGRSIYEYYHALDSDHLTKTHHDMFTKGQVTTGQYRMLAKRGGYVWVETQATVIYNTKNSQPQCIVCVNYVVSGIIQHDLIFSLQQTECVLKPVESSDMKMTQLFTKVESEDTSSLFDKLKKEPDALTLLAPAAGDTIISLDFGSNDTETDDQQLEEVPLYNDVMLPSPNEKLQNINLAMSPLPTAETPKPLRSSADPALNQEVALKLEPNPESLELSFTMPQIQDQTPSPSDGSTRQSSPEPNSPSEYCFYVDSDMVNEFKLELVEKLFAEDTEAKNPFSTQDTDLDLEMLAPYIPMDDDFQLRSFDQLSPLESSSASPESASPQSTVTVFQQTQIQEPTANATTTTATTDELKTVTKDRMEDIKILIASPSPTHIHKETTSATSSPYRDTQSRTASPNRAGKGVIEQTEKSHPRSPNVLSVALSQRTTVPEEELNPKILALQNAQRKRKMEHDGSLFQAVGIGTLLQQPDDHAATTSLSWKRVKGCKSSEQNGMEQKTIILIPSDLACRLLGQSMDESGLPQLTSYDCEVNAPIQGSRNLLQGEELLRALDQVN
Turning to `CC(C)(C)c1ccccc1-n1c(CN2CCN(C(=O)c3ccco3)CC2)nc2ccccc2c1=O`, the IC50 entry was “Not Active”.

Regarding `CCOc1ccccc1-n1c(CN2CCN(C(=O)c3ccco3)CC2)nc2ccc(I)cc2c1=O`, the IC50 result is “Not Active”.

In the case of `COc1ccc(-n2c(CN3CCNCC3)nc3ccccc3c2=O)cc1`, the IC50 result is reported as “Not Active”.

As to `O=C(c1ccco1)N1CCN(Cc2nc3ccccc3c(=O)n2-c2ccccc2)CC1`, the IC50 result is reported as “Not Active”.

As to `Cc1ccccc1-n1c(CN2CCN(C(=O)c3ccco3)CC2)nc2ccccc2c1=O`, the IC50 result was “Not Active”.

As to `O=C(c1ccco1)N1CCN(Cc2nc3ccccc3c(=O)n2-c2ccccc2Oc2ccccc2)CC1`, the IC50 result was “Not Active”.

`O=C(c1ccco1)N1CCN(Cc2nc3ccccc3c(=O)n2-c2ccccc2OCc2ccccc2)CC1`: the IC50 entry is reported as “Not Active”.

`CCOc1ccccc1-n1c(CN2CCN(C(=O)c3ccco3)CC2)nc2cc(OC)c(OC)cc2c1=O`: the IC50 result is listed as “Not Active”.

With `O=C(c1ccco1)N1CCN(Cc2nc3ccccc3c(=O)n2-c2ccccc2C(F)(F)F)CC1`, the IC50 entry is recorded as “Not Active”.

Take `CCOc1ccccc1-n1c(CN2CCN(C(=O)c3ccco3)CC2)nc2cccc(OC)c2c1=O`: the IC50 entry was “Not Active”.

For the compound `O=C(c1ccco1)N1CCN(Cc2nc3ccccc3c(=O)n2-c2ccccc2F)CC1`, the IC50 result is on record as “Not Active”.

Turning to `O=C(c1ccco1)N1CCN(Cc2nc3ccccc3c(=O)n2-c2ccccc2[N+](=O)[O-])CC1`, the IC50 entry is recorded as “Not Active”.

As to `CCOc1ccccc1-n1c(CN2CCCCC2)nc2ccccc2c1=O`, the IC50 result is “Not Active”.

On to `O=C(c1ccco1)N1CCN(Cc2nc3ccccc3c(=O)n2-c2ccc(F)cc2)CC1`, for which the IC50 entry is given as “Not Active”.

With `O=C(c1ccco1)N1CCN(Cc2nc3ccccc3c(=O)n2-c2ccccc2Cl)CC1`, the IC50 result is “Not Active”.

Still in this assay, the particulars now being: read-out: IC50.
As a reminder, the pIC50 is the IC50 on a negative log10 scale, so that one unit is a factor of ten. Turning to `COc1ccc([N+](=O)[O-])cc1-n1c(CN2CCNCC2)nc2ccccc2c1=O`, the pIC50 was 5.38.

As to `CCOc1ccccc1-n1c(CN2CCNCC2)nc2ccccc2c1=O`, the pIC50 is 7.05.

For `CCOc1ccccc1-n1c(CN2CCN(C)CC2)nc2ccccc2c1=O`, the negative-log IC50 (pIC50) was 6.09.

Take `CCOc1ccccc1-n1c(CN2CCN(Cc3ccccc3)CC2)nc2ccccc2c1=O`: the pIC50 was 4.56.

`COc1ccccc1-n1c(CN2CCN(C(=O)c3ccco3)CC2)nc2ccccc2c1=O`: the pIC50 was 5.48.

Regarding `CCOc1ccccc1-n1c(CN2CCN(C(=O)c3ccco3)CC2)nc2ccccc2c1=O`, the pIC50 was 6.37.

Take `O=c1c2ccccc2nc(CN2CCNCC2)n1-c1ccccc1OCc1ccccc1`: the negative-log IC50 (pIC50) is 4.64.

In the case of `CCOc1ccccc1-n1c(CN2CCN(C(=O)c3ccccc3)CC2)nc2ccccc2c1=O`, the negative-log IC50 (pIC50) is 5.77.

Take `CCOc1ccccc1-n1c(CN2CCN(C(C)=O)CC2)nc2ccccc2c1=O`: the pIC50 is 6.33.

As to `CCOc1ccccc1-n1c(CN2CCOCC2)nc2ccccc2c1=O`, the negative logarithm of the IC50 (pIC50) was 4.56.

Consider `CCNc1ccccc1-n1c(CN2CCNCC2)nc2ccccc2c1=O`, for which the pIC50 is 5.39.

As to `COc1ccc(C(F)(F)F)cc1-n1c(CN2CCNCC2)nc2ccccc2c1=O`, the negative-log IC50 (pIC50) is 6.70.

Consider `CCSc1ccccc1-n1c(CN2CCNCC2)nc2ccccc2c1=O`, for which the negative logarithm of the IC50 (pIC50) was 5.46.

`CCOc1ccccc1-n1c(CN2CCN(C(=O)c3ccco3)CC2)nc2cccc(C)c2c1=O`: the pIC50 was 5.92.

`CCOc1ccccc1-n1c(CN2CCCNCC2)nc2ccccc2c1=O`: the negative logarithm of the IC50 (pIC50) was 6.80.

For `CCOC(=O)N1CCN(Cc2nc3ccccc3c(=O)n2-c2ccccc2OCC)CC1`, the pIC50 was 5.03.

In the case of `CCOc1ccccc1-n1c(CC2CCN(C(=O)c3ccco3)CC2)nc2ccccc2c1=O`, the pIC50 was 4.56.

In the case of `CC(C)COc1ccccc1-n1c(CN2CCNCC2)nc2ccccc2c1=O`, the pIC50 was 5.21.

The subject of a further assay is ME-180. Briefly: Inhibition of hypoxia-induced HIF1alpha protein accumulation in human HRE-bla-ME180 cells at 1 uM after 17 hrs by Western blot analysis.
Settings: not given
The assay is classed as functional, cell-based. In outline:
as §1
Background: In western blotting, separated proteins are transferred to a membrane and probed.
In the case of `CCOc1ccccc1-n1c(CN2CCNCC2)nc2ccccc2c1=O`, the inhibition result was “Active”.

Consider `CCOc1ccccc1-n1c(CN2CCOCC2)nc2ccccc2c1=O`, for which the inhibition result was “inactive”.

The target of a further assay is T1, Hypoxia-inducible factor 1-alpha. Briefly: Ratio of NCGC00056044 IC50 to compound IC50 for hypoxia-induced HIF1alpha activation in human ME180 cells by HRE3-Bla-[…] reporter gene assay. The conditions noted are these: ME-180. The assay is classed as cell-based. A general note: Reporter assays use an easily measured gene product as a stand-in for the process of interest.
Target sequence in this assay (Q16665 whole entry, looked up): as the sequence (Q16665 whole entry) above
Consider `CCOc1ccccc1-n1c(CN2CCNCC2)nc2ccccc2c1=O`, for which the Ratio IC50 was 5.

The record behind these values is ChEMBL document CHEMBL1833966, “Synthesis and evaluation of quinazolin-4-ones as hypoxia-inducible factor-1α inhibitors” (Bioorg Med Chem Lett, 2011).
